Reference: ChEMBL document CHEMBL1154331, “Allenyl and alkynyl phenyl ethers from the endolichenic fungus Neurospora terricola” (J Nat Prod, 2009)

How the values were obtained:
HeLa = assay: Cytotoxicity against human HeLa cells after 48 hrs by MTT assay; assay type: functional, cell-based
How it was run: (§1)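 Run in triplicate; 10^4 cells per well, attached overnight. Cells exposed 4 h at 37 °C, 5% CO2, to compounds serially diluted from 10 mg/mL DMSO stocks (vehicle wells 0.2% DMSO in medium), then medium changed to fresh DMEM and grown a further 48 h. MTT at 0.5 mg/mL added for 3 h at 37 °C in the dark; formazan dissolved in DMSO, absorbance read at 540 nm.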

MCF7 = assay: Cytotoxicity against human MCF7 cells after 48 hrs by MTT assay; assay type: functional, cell-based; settings: MCF7, 48 h; how it was run: as §1

SMILES	IC50 (HeLa) [µM]	IC50 (MCF7) [µM]
C=C=CCOc1ccc(CO)cc1 [TERRICOLLENE C]	85.2	114
C#C[C@H](O)COc1ccc(COC)cc1	92.6	116
O=c1[nH]cc(F)c(=O)[nH]1 [FLUOROURACIL]	10	
C=C=CCOc1ccc(CO[C@@H]2O[C@H](CO)[C@@H](O)[C@H](O)[C@H]2O)cc1 [TERRICOLLENE A]	53.3	59.2
C#C[C@H](O)COc1ccc(COC(C)=O)cc1	> 171	> 171
C=C=CCOc1ccc(CO[C@@H]2O[C@H](CO)[C@@H](O)[C@H](O)[C@@H]2O)cc1 [TERRICOLLENE B]	> 118	> 118
C#C[C@H](O)COc1ccc(CO)cc1 [TERRICOLYNE]	> 200	> 200
